Test results: ChEMBL document CHEMBL4680070, “A second generation of 1,2,4-oxadiazole derivatives with enhanced solubility for inhibition of 3-hydroxykynurenine transaminase (HKT) from Aedes aegypti” (RSC Med Chem, 2021)
Calls of active or inactive are those of the source. The rule behind the calls is not given here.

Target: 3-hydroxykynurenine transaminase (Aedes aegypti) (UniProt Q0IG34)
Sequence (Q0IG34 whole entry): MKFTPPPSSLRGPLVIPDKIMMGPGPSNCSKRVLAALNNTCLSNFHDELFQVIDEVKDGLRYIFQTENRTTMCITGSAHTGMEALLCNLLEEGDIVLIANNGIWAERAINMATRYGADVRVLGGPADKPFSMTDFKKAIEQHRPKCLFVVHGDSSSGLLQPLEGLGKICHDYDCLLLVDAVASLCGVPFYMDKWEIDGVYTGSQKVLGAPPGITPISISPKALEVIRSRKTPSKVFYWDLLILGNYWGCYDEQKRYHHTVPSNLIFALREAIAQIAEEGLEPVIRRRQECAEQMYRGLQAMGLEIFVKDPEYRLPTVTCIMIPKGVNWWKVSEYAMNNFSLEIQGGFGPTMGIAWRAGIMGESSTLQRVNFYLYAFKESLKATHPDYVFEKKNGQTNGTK
Test: Competitive inhibition of Aedes aegypti 3-hydroxykynurenine transaminase at 300 uM using varying level of 3-D,L hydroxy kynurenine as substrate by Lineweaver-Burk plot analysis
With `O=C(O)CCc1nc(-c2ccccc2)no1` the inhibition was “Active”.

Test system: not listed separately
Test: Inhibition of recombinant Aedes aegypti RecLab N-terminal Trx-fused/His6-tagged 3-hydroxykynurenine transaminase H360M mutant expressed in Escherichia coli Rosetta 2 (DE3) assessed as reduction in conversion of 3-hydroxy kynurenine to xanthurenic-acid using 3-D,L hydroxy kynurenine as substrate preincubated with PLP cofactor and enzyme and 30 mins later incubated with 3-D,L-HK and measured after 5 mins by microplate reader assay
Outline: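 Recombinant AeHKT (2 μg) in 200 mM HEPES/100 mM NaCl with 2 mM 3-D,L-HK, 2 mM sodium pyruvate and 40 μM PLP. Reaction ran 5 min at 50 °C and was stopped with 10 mM FeCl3 in 0.1 M HCl. The XA–Fe3+ complex was read at 570 nm, and XA was quantified against a calibration curve. Run in duplicate.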
Compound `Cc1ccc(-c2noc(CCCC(=O)O)n2)cc1` has an IC50 of 88 µM.
In the case of `O=C(O)CCc1nc(-c2ccco2)no1`, the IC50 is reported as 84 µM.
Compound `O=C(O)CCCc1nc(-c2ccc(Br)cc2)no1` has an IC50 of 110 µM.
For `Cc1cccc(-c2noc(CCC(=O)O)n2)c1`, the IC50 was 110 µM.
With `O=C(O)CCc1nc(-c2ccc(Cl)cc2)no1` the IC50 was 85 µM.
Compound `COc1ccc(-c2noc(CCC(=O)O)n2)cc1` has an IC50 of 35 µM.
With `O=C(O)CCc1nc(-c2ccccc2)no1` the IC50 was 139 µM.
Work on `O=C(O)CCCc1nc(-c2ccc(C(F)(F)F)cc2)no1` yielded an IC50 of 70 µM.
For `Cc1cccc(-c2noc(CCCC(=O)O)n2)c1`, the IC50 was 54 µM.
`O=C(O)CCc1nc(-c2ccc(F)cc2)no1` gave an IC50 of 124 µM.
Compound `O=C(O)CCc1nc(-c2ccc(C(F)(F)F)cc2)no1` has an IC50 of 42 µM.
`O=C(O)CCc1nc(-c2ccc([N+](=O)[O-])cc2)no1` showed an IC50 of 76 µM.
Work on `Cc1ccc(-c2noc(CCC(=O)O)n2)cc1` yielded an IC50 of 73 µM.
Compound `O=C(O)CCCc1nc(-c2ccc(Cl)c(Cl)c2)no1` has an IC50 of 64 µM.
`O=C(O)CCCc1nc(-c2ccc3c(c2)OCO3)no1` gave an IC50 of 87 µM.
Work on `O=C(O)CCCc1nc(-c2ccc(I)cc2)no1` yielded an IC50 of 42 µM.
Work on `Cc1ccccc1-c1noc(CCC(=O)O)n1` yielded an IC50 of 339 µM.
`O=C(O)CCc1nc(-c2ccc3c(c2)OCO3)no1` showed an IC50 of 83 µM.
`O=C(O)CCCc1nc(-c2cccc3ccccc23)no1` showed an IC50 of 63 µM.
For `O=C(O)CCc1nc(-c2ccc(Br)cc2)no1`, the IC50 was 119 µM.
With `O=C(O)CCCc1nc(-c2ccc(Cl)cc2)no1` the IC50 was 294 µM.
For `O=C(O)CCc1nc(-c2ccccc2Cl)no1`, the IC50 was 77 µM.
In the case of `O=C(O)CCCc1nc(-c2ccccc2)no1`, the IC50 is reported as 72 µM.
Work on `O=C(O)CCc1nc(-c2ccccc2F)no1` yielded an IC50 of 116 µM.
Work on `O=C(O)CCc1nc(-c2cccc(Br)c2)no1` yielded an IC50 of 61 µM.
`O=C(O)CCc1nc(-c2cccs2)no1` gave an IC50 of 68 µM.
Work on `O=C(O)CCc1nc(-c2ccc(Cl)c(Cl)c2)no1` yielded an IC50 of 86 µM.
In the case of `COc1cccc(-c2noc(CCC(=O)O)n2)c1`, the IC50 is reported as 157 µM.
For `O=C(O)CCc1nc(-c2cccc([N+](=O)[O-])c2)no1`, the IC50 was 85 µM.
`COc1ccc(-c2noc(CCCC(=O)O)n2)cc1` gave an IC50 of 101 µM.
